The source of these data is BindingDB's records for doi:10.1021/np970237h (University of Antwerp, 1998).

SMILES strings stand for the structures.

For the test, the target named is Xanthine dehydrogenase/oxidase (Homo sapiens, UniProt P47989). Briefly: Inhibition of xanthine oxidase assessed as decrease in uric acid production by spectrophotometry. The method in brief: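 Flavonoid at various concentrations with 50 µM xanthine, 0.2 mM hydroxylamine and 0.1 mM EDTA. Stopped with HCl, then uric acid read as absorbance at 290 nm against an enzyme-free blank. IC50 by linear regression.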
Xanthine dehydrogenase/oxidase, sequence (P47989 whole entry): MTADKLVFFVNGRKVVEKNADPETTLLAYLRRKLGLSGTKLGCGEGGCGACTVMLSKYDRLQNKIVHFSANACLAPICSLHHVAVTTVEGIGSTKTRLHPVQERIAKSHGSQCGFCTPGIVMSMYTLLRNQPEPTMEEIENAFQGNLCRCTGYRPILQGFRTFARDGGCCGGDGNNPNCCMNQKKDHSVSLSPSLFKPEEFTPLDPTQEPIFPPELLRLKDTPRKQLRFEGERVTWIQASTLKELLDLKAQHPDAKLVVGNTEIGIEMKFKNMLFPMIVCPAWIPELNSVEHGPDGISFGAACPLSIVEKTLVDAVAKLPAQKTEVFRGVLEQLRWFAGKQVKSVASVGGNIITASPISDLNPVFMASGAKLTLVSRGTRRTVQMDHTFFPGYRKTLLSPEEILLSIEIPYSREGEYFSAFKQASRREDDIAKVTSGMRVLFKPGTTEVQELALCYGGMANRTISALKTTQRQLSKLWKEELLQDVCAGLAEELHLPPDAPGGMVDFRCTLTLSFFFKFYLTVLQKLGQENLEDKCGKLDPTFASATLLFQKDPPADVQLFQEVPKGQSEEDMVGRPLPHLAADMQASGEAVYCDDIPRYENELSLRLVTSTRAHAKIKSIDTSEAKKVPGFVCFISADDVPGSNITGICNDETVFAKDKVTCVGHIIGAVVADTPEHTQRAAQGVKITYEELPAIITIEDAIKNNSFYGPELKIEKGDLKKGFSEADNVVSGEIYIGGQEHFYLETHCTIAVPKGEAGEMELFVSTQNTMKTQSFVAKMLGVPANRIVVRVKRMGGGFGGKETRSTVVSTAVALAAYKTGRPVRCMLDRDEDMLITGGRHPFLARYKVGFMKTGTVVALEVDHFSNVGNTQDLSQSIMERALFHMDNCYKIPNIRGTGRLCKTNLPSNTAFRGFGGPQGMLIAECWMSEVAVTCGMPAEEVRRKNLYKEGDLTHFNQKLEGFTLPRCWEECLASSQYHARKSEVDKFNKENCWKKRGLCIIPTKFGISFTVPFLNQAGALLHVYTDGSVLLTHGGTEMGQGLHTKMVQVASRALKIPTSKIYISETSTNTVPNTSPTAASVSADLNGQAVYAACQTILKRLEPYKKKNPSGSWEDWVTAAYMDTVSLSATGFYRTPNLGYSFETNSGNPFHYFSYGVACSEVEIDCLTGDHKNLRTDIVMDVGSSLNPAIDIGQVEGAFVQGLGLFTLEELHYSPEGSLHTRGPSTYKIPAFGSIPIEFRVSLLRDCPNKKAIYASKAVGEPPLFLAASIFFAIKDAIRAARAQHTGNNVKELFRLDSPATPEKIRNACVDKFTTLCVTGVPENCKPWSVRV

For the molecule `C[C@@H]1O[C@@H](Oc2c(-c3ccc(O)c(O)c3)oc3cc(O)cc(=O)c-3c2O)[C@H](O)[C@H](O)[C@H]1O`, the half-inhibitory concentration (IC50) is above 100 µM. With `O=C(C=Cc1ccc(O)cc1)OC[C@H]1O[C@@H](Oc2c(-c3ccc(O)cc3)oc3cc(O)cc(=O)c-3c2O)[C@H](O)[C@@H](O)[C@@H]1O` [kaempferol-3-beta-D-(6-O-trans-p-coumaroyl)glucopyranoside] the figure was above 100 µM.

By IC50 is commonly meant the midpoint of a concentration-inhibition curve.
